Source: PubChem (Broad Institute)
KDM4C inh: KDM4C (human) demethylase inhibition; Q9H3R0; actives 0.15% (n = 96,000); GST-KDM4C 2-372, H3K9me3 peptide, LANCE TR-FRET; inhibition, % at 12.5 µM; AID 720574;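 active = mean replicate inhibition above about 25%, with at least 55% of replicates also reaching it, limit read from the data, passing the limit was not always enough; inconclusive = only one of those two conditions met; inactive = neither condition met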
Target sequence (Q9H3R0 2-372 limits assumed): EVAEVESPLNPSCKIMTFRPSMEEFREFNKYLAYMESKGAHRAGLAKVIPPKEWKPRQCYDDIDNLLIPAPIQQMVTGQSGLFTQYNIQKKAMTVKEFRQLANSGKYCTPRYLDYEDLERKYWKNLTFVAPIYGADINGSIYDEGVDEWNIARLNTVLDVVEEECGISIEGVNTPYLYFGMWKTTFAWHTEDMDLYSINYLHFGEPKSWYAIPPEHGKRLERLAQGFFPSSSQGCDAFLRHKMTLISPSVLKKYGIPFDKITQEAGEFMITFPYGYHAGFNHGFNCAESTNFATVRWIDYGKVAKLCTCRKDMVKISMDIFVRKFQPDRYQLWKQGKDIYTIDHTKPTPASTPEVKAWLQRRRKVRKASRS
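reagent = H3K9me3 peptide substrate, Fe(II), 2-oxoglutarate | system = GST-tagged GASC-1 (JMJD2C) catalytic fragment, aa 2-372 | amount = enzyme final amount 10 nM | read-out = Fall in 671/618 emission ratio as inhibition | medium = HEPES buffer, pH 7.5, plus ascorbate | schedule = 30 min reaction, 60 min detection, RT | measured by = LANCE TR-FRET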
T cruzi growth-1: T. cruzi proliferation inhibition; T. cruzi beta-gal in NIH3T3, GalScreen luminescence, 90 h; inhibition, % at 8.34 µM; actives 5.9% (n = 77,000); AID 624255;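 active = mean inhibition above about 93%, with at least 55% of replicates each passing it, limit read from the data, passing the limit was not always enough; inconclusive = only one of those two conditions holds; inactive = neither condition holds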
IDH1 mut inh: IDH1 R132H (human) inhibition; AID 624101; IDH1 R132H reductase, diaphorase/resazurin fluorescence, 60 min; inhibition, % at 10 µM; O75874; actives 0.18% (n = 70,000); in the data active = inhibition above about 34%; inconclusive = no clear call, values can overlap the other calls; inactive = below about 11%;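 also: 0% = DMSO and 100% = no enzyme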
Target sequence (O75874 whole entry R132H): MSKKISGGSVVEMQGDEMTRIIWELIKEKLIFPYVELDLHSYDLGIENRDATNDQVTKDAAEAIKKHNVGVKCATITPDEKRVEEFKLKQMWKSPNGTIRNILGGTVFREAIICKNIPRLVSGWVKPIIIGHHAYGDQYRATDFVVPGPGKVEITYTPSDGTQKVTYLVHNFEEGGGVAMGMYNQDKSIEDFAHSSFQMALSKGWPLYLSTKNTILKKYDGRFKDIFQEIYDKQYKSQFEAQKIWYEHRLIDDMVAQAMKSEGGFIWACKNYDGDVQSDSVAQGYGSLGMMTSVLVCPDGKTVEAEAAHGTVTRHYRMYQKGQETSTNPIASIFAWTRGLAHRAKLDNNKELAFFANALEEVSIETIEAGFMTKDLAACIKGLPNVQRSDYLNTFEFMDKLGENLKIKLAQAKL
T cruzi growth-2: inhibitors of T. cruzi proliferation | shares compounds with T cruzi growth-1 | T. cruzi beta-gal in NIH3T3, GalScreen luminescence, 90 h | inhibition, % at 8.35 µM | actives 72% (n = 5,600) | AID 651739;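 active = mean replicate inhibition above about 95% and at least 55% of replicates individually reaching it, limit read from the data; inconclusive = only one of the two criteria is met; inactive = neither criterion is met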
T cruzi growth-3: blocks T. cruzi growth in NIH3T3 host cells | inhibition, % at 2.09 µM | T. cruzi beta-gal in NIH3T3, GalScreen luminescence, 90 h | shares compounds with T cruzi growth-1 | actives 21% (n = 5,600);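 active = mean inhibition above about 95%, with at least 55% of replicates also reaching it, limit read from the data; inconclusive = meets just one of the two conditions; inactive = meets neither condition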;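 also: plate controls were neutral control median for no effect and positive control median for full effect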
3T3 cytotox: cytotoxicity in mouse NIH/3T3 fibroblasts; shares compounds with T cruzi growth-1; cytotoxicity (signal decrease), % at 8.35 µM; AID 651742; NIH/3T3 viability, CellTiter-Glo ATP luminescence, 90 h; actives 14% (n = 5,600);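 active = mean signal decrease across replicates above about 35% based on untreated-well scatter, with enough replicates individually passing, limit read from the data; inconclusive = no rule stated though some were filed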;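 also: 0% = median of neutral control wells and 100% = median of positive control wells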
3T3 cytotox 2: NIH/3T3 (mouse) viability loss; inhibition, % at 24.9 µM; actives 56% (n = 5,600); shares compounds with T cruzi growth-1; AID 651744; NIH/3T3 viability, CellTiter-Glo ATP luminescence, 90 h;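 active = mean loss of cell viability signal at or above a set limit, and enough replicates individually reaching it; inconclusive = meets only the mean limit or only the replicate share; inactive = meets neither condition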;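 also: 0% = median of neutral control wells and 100% = median of positive control wells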
* hit, by the source's call; ? = inconclusive; · = no result shown. Only a selection was taken, and hits are over-represented in it overall.

SMILES | KDM4C inh | T cruzi growth-1 | IDH1 mut inh | T cruzi growth-2 | T cruzi growth-3 | 3T3 cytotox | 3T3 cytotox 2
COc1ccc(NC(=O)N2CCCCN3[C@H](CO)[C@@H](c4ccc(C#Cc5ccccc5)cc4)[C@H]3C2)cc1 | · | 107* | · | 96* | 104* | 91* | 104*
C[C@@H]1CN([C@@H](C)CO)S(=O)(=O)c2ccc(C#CCC3CCCC3)cc2O[C@@H]1CN(C)C(=O)CC1CC1 | -4 | 120* | -3 | 89 | 94 | 25 | 107*
CCCC(=O)Nc1ccc2c(c1)OC[C@H](C)N(C(=O)c1cccnc1)C[C@@H](C)[C@H](OC)CN(C)C2=O | 1 | 100* | 0 | 61 | -25 | 11 | -8
CCN1[C@H](C(=O)OC)[C@@H](CO)[C@@H]2Cn3c(ccc(-c4cccc(C(=O)N(C)C)c4)c3=O)[C@@H]21 | 4 | 96* | · | -38 | -44 | -12 | -14
C[C@@H]1CN([C@H](C)CO)C(=O)c2cc(NC(=O)Nc3ccc(C(F)(F)F)cc3)ccc2O[C@@H](C)CCCCO[C@@H]1CN(C)S(=O)(=O)c1ccc(Cl)cc1 | -4 | 103* | 5 | 106* | 80 | 2 | -6
COc1ccc(OC)c(NC(=O)CNC(=O)c2ccccc2F)c1 | · | · | 0 | · | · | · | ·
O=C1Cn2nnc(C(=O)c3ccccc3)c2C2(CCCCC2)O1 | · | · | -1 | · | · | · | ·
NC(=O)CN(Cc1ccc(Cl)c(Cl)c1)S(=O)(=O)c1ccc(Br)cc1 | · | · | 0 | · | · | · | ·
C[C@H](CO)N1C[C@H](C)[C@H](CN(C)Cc2ccccc2)Oc2ncc(C#Cc3cccnc3)cc2C1=O | -1 | 101* | 0 | 70 | 15 | 15 | 33
COc1ccc(CN(C)C[C@H]2OCCCC[C@H](C)Oc3ccc(NS(=O)(=O)c4ccc(F)cc4)cc3C(=O)N([C@@H](C)CO)C[C@H]2C)cc1 | 2 | 103* | · | 105* | 66 | 26 | 103*
CCCC#Cc1ccc2c(c1)O[C@@H](CN(C)Cc1cncnc1)[C@H](C)CN([C@H](C)CO)S2(=O)=O | 18 | 42 | -1 | · | · | · | ·
CN1C(=O)c2cc(NS(=O)(=O)c3cccc(F)c3)ccc2OC[C@@H]2O[C@@H](CC(=O)NCCN3CCCCC3)CC[C@@H]21 | -1 | 0 | · | · | · | · | ·
CC(=O)NC(C(=O)O[C@H]1CCC(C)(C)[C@@H]2CC=C3C(=O)OCC3(O)[C@@]12C)C(C)C (stereo partly specified) | · | · | 4 | · | · | · | ·
COc1ccccc1NC(=O)N1CCCCN2[C@H](C1)[C@@H](c1ccc(-c3cccc(C#N)c3)cc1)[C@@H]2CO | 0 | 43 | · | · | · | · | ·
CC(Oc1cccc(Cl)c1)C(=O)Nc1ccccc1C(=O)O (stereo unspecified) | · | · | 0 | · | · | · | ·
O=S(=O)(Cc1ccc(Cl)cc1)NCc1ccccn1 | · | · | 0 | · | · | · | ·
COc1ccc(NC(=O)CN2CCOCC2)c([N+](=O)[O-])c1 | · | · | 0 | · | · | · | ·
Cn1c(=O)c2ccccc2n(CC(=O)Nc2ccccc2[N+](=O)[O-])c1=O | · | · | 0 | · | · | · | ·
C[C@@H]1CCCCO[C@@H](CN(C)CC2CCCCC2)[C@H](C)CN([C@H](C)CO)C(=O)c2cc(NS(=O)(=O)c3ccc(Cl)cc3)ccc2O1 | -1 | 93 | 2 | · | · | · | ·
CCOc1ccc(S(=O)(=O)NCCN2CCOCC2)cc1C | · | · | 0 | · | · | · | ·
C[C@H]1CN([C@@H](C)CO)C(=O)CCCn2cc(nn2)CO[C@@H]1CN(C)Cc1cccc(O)c1 | 1 | 15 | 1 | · | · | · | ·
C[C@H](CO)N1C[C@H](C)[C@@H](CN(C)S(C)(=O)=O)OCc2ccccc2-c2ccccc2C1=O | 2 | 40 | 2 | · | · | · | ·
OC[C@H]1[C@@H](c2ccc(C#Cc3ccccc3F)cc2)[C@@H]2CN(Cc3cncnc3)CCCCN12 | 1 | 96* | · | 104* | 52 | 47* | 104*
O=[N+]([O-])c1ccc(NCCNC(=S)Nc2ccc(Cl)cc2)nc1 | · | · | 0 | · | · | · | ·
CCN1[C@@H]2c3ccc(C4=CCCC4)c(=O)n3C[C@@H]2[C@@H](CO)[C@@H]1C(=O)NC1Cc2ccccc2C1 | 6 | 23 | · | · | · | · | ·
SMILES | KDM4C inh | T cruzi growth-1 | IDH1 mut inh | T cruzi growth-2 | T cruzi growth-3 | 3T3 cytotox | 3T3 cytotox 2
O=C(c1ccccn1)N1CC[C@H]2[C@H](CO)Nc3ccc(-c4ccc(F)cc4)cc3[C@H]21 | -1 | ? | · | 108* | 98* | 1 | 29*
Cn1nnnc1SCC(=O)Nc1ccc(N2CCOCC2)c(Cl)c1 | · | · | 0 | · | · | · | ·
Cn1c(SCC(=O)Nc2ccc(Br)c(Cl)c2)nnc1-c1ccco1 | · | · | 0 | · | · | · | ·
Cc1n[nH]c(C)c1SCC(=O)Nc1cccc(Br)c1 | · | · | 0 | · | · | · | ·
O=c1[nH]c(=O)n(Cc2c(Cl)cccc2Cl)cc1F | · | · | -1 | · | · | · | ·
OC[C@@H]1[C@H](c2ccc(-c3ccc(F)cc3)cc2)[C@H]2CN(CCC(F)(F)F)CCCCN12 | 1 | 75 | · | · | · | · | ·
CCn1c(=O)c2c3c(sc2n2c(SCC(=O)Nc4ccc(Cl)cc4)nnc12)CCCC3 | · | · | 0 | · | · | · | ·
COc1cccc(-c2ccc3c(c2)O[C@H](CN(C)Cc2cccnc2)[C@H](C)CN([C@@H](C)CO)S3(=O)=O)c1 | -1 | 100* | 4 | 97* | 101* | 63* | 66*
COc1cccc(NC(=O)N(C)C[C@@H]2Oc3cc(-c4ccccc4F)ccc3S(=O)(=O)N([C@H](C)CO)C[C@@H]2C)c1 | · | 98* | 0 | 111* | 55 | 22 | 50*
C/C=C/c1ccc([C@@H]2[C@H](C#N)N(c3ncc(CC)s3)[C@H]2CO)cc1 | -4 | 94 | · | · | · | · | ·
Cc1ccc(S(=O)(=O)N2CC[C@@H]3[C@H](CO)Nc4ccc(-c5cccc(C(=O)N(C)C)c5)cc4[C@@H]32)cc1 | 0 | 11 | · | · | · | · | ·
Cc1ccc(C)c(OCC(=O)Nc2cccc(C(=O)O)c2C)c1 | · | · | 0 | · | · | · | ·
C[C@H](CO)N1C[C@H](C)[C@H](CN(C)Cc2ccccn2)Oc2cc(C#CC3CC3)ccc2S1(=O)=O | 1 | 59 | 0 | · | · | · | ·
CC(C)CC#Cc1ccc2c(c1)O[C@H](CN(C)C(=O)c1ccccc1)[C@H](C)CN([C@H](C)CO)S2(=O)=O | -4 | · | -1 | · | · | · | ·
Cc1noc(C)c1S(=O)(=O)Nc1ccc2c(c1)C(=O)N([C@@H](C)CO)C[C@@H](C)[C@@H](CN(C)Cc1ccc(C(=O)Nc3ccccc3N)cc1)O2 | -1 | ? | 1 | 100* | 81 | -6 | 33*
C[C@@H]1CN([C@H](C)CO)S(=O)(=O)c2ccc(-c3ccccc3F)cc2O[C@@H]1CN(C)Cc1ccncc1 | -1 | 110* | 17 | 101* | 77 | 35* | 77*
Cc1ccc(S(=O)(=O)N2C[C@@H](O)COC[C@@H]3O[C@@H](CC(=O)N[C@@H]4CCN(Cc5ccccc5)C4)CC[C@H]32)cc1 | -1 | 63 | · | · | · | · | ·
CC(C)C#Cc1ccc2c(c1)O[C@@H](CN(C)C(=O)C1CCCCC1)[C@H](C)CN([C@H](C)CO)S2(=O)=O | -1 | 104* | · | 103* | 85 | ? | 105*
